For data set [1], the target named is T1, Mitogen-activated protein kinase kinase kinase 5 (Homo sapiens, UniProt Q99683).
T1 sequence (Q99683 whole entry): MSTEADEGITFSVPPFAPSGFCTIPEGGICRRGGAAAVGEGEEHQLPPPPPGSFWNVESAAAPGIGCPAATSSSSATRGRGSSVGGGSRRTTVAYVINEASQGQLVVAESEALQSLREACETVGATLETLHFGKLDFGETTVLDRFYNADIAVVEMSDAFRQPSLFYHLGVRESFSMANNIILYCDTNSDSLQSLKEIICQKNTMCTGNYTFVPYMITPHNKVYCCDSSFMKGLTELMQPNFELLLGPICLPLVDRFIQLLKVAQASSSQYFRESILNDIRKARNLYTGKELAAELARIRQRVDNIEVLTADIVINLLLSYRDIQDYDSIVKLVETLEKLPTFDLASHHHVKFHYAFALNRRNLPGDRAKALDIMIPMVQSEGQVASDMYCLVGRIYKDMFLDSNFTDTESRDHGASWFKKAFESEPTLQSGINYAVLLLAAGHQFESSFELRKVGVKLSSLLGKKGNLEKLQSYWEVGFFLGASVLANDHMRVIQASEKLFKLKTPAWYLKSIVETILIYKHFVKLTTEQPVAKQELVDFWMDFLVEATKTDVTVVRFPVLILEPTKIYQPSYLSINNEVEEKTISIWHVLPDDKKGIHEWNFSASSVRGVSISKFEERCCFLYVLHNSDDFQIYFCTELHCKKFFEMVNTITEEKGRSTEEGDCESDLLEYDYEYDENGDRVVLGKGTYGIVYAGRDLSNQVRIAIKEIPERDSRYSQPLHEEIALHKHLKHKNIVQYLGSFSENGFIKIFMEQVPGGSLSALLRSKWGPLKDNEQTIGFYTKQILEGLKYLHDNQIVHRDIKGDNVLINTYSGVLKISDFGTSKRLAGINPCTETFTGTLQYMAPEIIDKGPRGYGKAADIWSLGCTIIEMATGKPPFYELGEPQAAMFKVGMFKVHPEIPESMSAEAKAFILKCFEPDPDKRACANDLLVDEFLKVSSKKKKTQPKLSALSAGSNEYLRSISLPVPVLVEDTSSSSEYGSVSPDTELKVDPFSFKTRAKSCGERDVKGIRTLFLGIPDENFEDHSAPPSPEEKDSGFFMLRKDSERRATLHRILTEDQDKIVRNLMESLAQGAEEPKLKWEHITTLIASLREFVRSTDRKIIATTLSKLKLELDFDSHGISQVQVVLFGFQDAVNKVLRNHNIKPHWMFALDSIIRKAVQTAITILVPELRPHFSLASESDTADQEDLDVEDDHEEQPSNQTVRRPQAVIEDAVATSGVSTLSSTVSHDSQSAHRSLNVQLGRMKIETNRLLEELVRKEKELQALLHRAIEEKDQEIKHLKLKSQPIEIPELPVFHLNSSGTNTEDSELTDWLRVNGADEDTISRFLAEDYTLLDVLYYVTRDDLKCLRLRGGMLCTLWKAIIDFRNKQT
Briefly: Inhibition of recombinant full length human GST-tagged ASK1 expressed in baculovirus expression system using STK3 peptide substrate preincubated for 15 mins followed by substrate addition measured after 90 mins in presence of 1 mM ATP by HTRF assay. The essentials:
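Full-length recombinant human ASK1 (3 nM final) in kinase buffer with 5 mM MgCl2 and 1 mM DTT, preincubated with compound 15 min at 25 °C. Reaction started with ATP (1 mM) and STK3 peptide (1 µM final), run 90 min at room temperature, 2% DMSO. Stopped with EDTA detection mix, HTRF read after 2 h. Kiapp fitted by Morrison or competitive equation, converted to IC50 by Cheng-Prusoff using ATP Km 48 µM. Mean of at least two determinations.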
Background: TR-FRET usually uses a lanthanide donor and a delayed reading to cut background.

Data set [2] is described as follows: Lipophilicity, log D at pH 7.4 by shake flask method. The note with it: buffer.
Data set [3] concerns the target T1, Mitogen-activated protein kinase kinase kinase 5. Put plainly: Inhibition of recombinant full length human ASK1 expressed in HEK293/AP1-Luc cells assessed as reduction in p38 phosphorylation after 18 hrs by HTRF assay. It is filed as cell-based. The essentials: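 HEK293/AP-1luc cells stably overexpressing wild-type human full-length ASK1 (constitutively active, no stimulus), seeded at 25K cells/well, held 8 h at 37 °C, then switched to Optimem with Geneticin. Compound dilution series added (final DMSO 0.5%) for 18 h at 37 °C, 5% CO2. Cells lysed 1 h at room temperature; phospho-p38 read by HTRF after overnight (18 h) detection. Mean of at least two determinations.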

Data set [4] is described as follows: Permeability of the compound in RRCK cells. Type of data set: ADME, cell-based, Canis lupus familiaris, MDCKII-LE. The note with it: dog, MDCK; read-out: permeability.

For orientation: IC50 means the concentration that inhibits the measured activity by half. What is called logD is the decadic logarithm of the distribution of all forms, ionised or not, between an organic phase and buffer at a given pH. A high value points to higher lipophilicity. `CCS(=O)(=O)Nc1cccc(C(=O)Nc2cccc(-c3nncn3C(C)C)n2)c1`: the IC50 in data set [1] was determined as 0.073 µM. In data set [2], this compound had a logD of 1.7.
Regarding `CCS(=O)(=O)Nc1ccc(OC)c(C(=O)Nc2cccc(-c3nncn3C(C)C)n2)c1`, the IC50 came to 0.041 µM in data set [3] and 0.00032 µM in data set [1]. For the same compound, the logD in data set [2] stood at 2.2. For the same compound, the Papp in data set [4] stood at 5.6 ×10⁻⁶ cm/s.
On the same counts, the results for `CNC(=O)c1ccc(OC)c(C(=O)Nc2cccc(-c3nncn3C(C)C)n2)c1` are 0.272 µM, 0.0024 µM, 1.8 and 9.8 ×10⁻⁶ cm/s.
In the case of `CC(C)n1cnnc1-c1cccc(NC(=O)c2cccc(C(N)=O)c2)n1`, in data set [1], the IC50 stood at 0.58 µM.
Regarding `CC(C)n1cnnc1-c1cccc(NC(=O)c2cccc(-c3ncc[nH]3)c2)n1`, in data set [1], the IC50 was found to be 0.17 µM. The compound further gave a logD in data set [2] of 2.4.

(Values after ChEMBL document CHEMBL4251655 (Eur J Med Chem, 2018).)
